Laboratory results reported in ChEMBL document CHEMBL1126812, “Further insights into the molecular mechanisms of action of the serotonergic neurotoxin 5,7-dihydroxytryptamine” (J Med Chem, 1993).

Legend:
Mus musculus [1] = assay: Effect of central administration on whole mouse brain homovanillic acid (HAV) level after 1 hr; type: functional, organism-based
In short: (§1)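 Adult male outbred Hsd:ICR mice (25-35 g) under light ether anesthesia received a single 25 or 30 µg (free base) intracranial dose near the left lateral ventricle. Vehicle was 5 µL isotonic saline with 1.0 mg/mL ascorbate, and controls got vehicle alone. Mice were killed by focused microwave (250 ms, 7.0 kW) at 1 h, 1 day or 1 week. Brains were homogenized, spun at 50 000g (4 °C, 1 h) and filtered. Amines and metabolites were measured by LCEC as % of control ± sem, n = 11-18.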

Mus musculus [2] = assay: Effect of central administration on whole mouse brain 5-HT (5-HT) after 1 week; type: functional, organism-based; in short: as §1
Mus musculus [3] = assay: Effect of central administration on whole mouse brain acetylcholine (ACh) level after 1 hr; type: functional, organism-based
In short: (§2)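 The dosing, vehicle, controls, microwave sacrifice, timepoints and brain processing were the same as for the amine lines. Whole mouse brain ACh and choline were measured by LCEC on 20 µL aliquots of the filtered 50 000g supernate, which had been stored at -80 °C. Values are % of vehicle controls ± sem, n = 11-18 per group.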

Mus musculus [4] = assay: Effect of central administration on whole mouse brain dopamine (DA) level after 1 day; type: functional, organism-based; in short: as §1
Mus musculus [5] = assay: Effect of central administration on whole mouse brain acetylcholine (ACh) level after 1 day; type: functional, organism-based; in short: as §2
Mus musculus [6] = assay: Effect of central administration on whole mouse brain 5-HT (5-HT) after 1 hr; type: functional, organism-based; in short: as §1
Mus musculus [7] = assay: Effect of central administration on whole mouse brain norepinephrine (NE) level after 1 day; type: functional, organism-based; in short: as §1
Mus musculus [8] = assay: Effect of central administration on whole mouse brain 5-hydroxyindole-3-acetic acid (5-HIAA) level after 1 hr; type: functional, organism-based; in short: as §1
Mus musculus [9] = assay: Effect of central administration on whole mouse brain 5-hydroxyindole-3-acetic acid (5-HIAA) level after 1 week; type: functional, organism-based; in short: as §1
Mus musculus [10] = assay: Effect of central administration on whole mouse brain norepinephrine (NE) level after 1 hr; type: functional, organism-based; in short: as §1
Mus musculus [11] = assay: Effect of central administration on whole mouse brain cholin (Ch) level after 1 hr; type: functional, organism-based; in short: as §2
Mus musculus [12] = assay: Effect of central administration on whole mouse brain norepinephrine (NE) level after 1 week; type: functional, organism-based; in short: as §1
Mus musculus [13] = assay: Effect of central administration on whole mouse brain 5-hydroxyindole-3-acetic acid (5-HIAA) level after 1 day; type: functional, organism-based; in short: as §1
Mus musculus [14] = assay: Effect of central administration on whole mouse brain acetylcholine (ACh) level after 1 week; type: functional, organism-based; in short: as §2
Mus musculus [15] = assay: Effect of central administration on whole mouse brain 3,4-di hydroxyphenylacetic acid (DOPAC) level after 1 week; type: functional, organism-based; in short: as §1
Mus musculus [16] = assay: Weight which caused death of 50% of the treated animals within 1 hr following drug administration; type: ADME, organism-based; conditions: in vivo
In short: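 Adult male outbred Hsd:ICR albino mice, 25-35 g, given compound (dose as free base) intracranially near the left lateral ventricle under light ether anesthesia, in 5 µL isotonic saline containing 1.0 mg/mL ascorbic acid. Deaths within 1 h were scored, and LD50 (injected weight) was derived by Dixon's statistical method, reported as mean ± standard deviation on a log microgram scale.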

Mus musculus [17] = assay: Effect of central administration on whole mouse brain cholin (Ch) level after 1 day; type: functional, organism-based; in short: as §2
Mus musculus [18] = assay: Effect of central administration on whole mouse brain 3,4-di hydroxyphenylacetic acid (DOPAC) level after 1 hr; type: functional, organism-based; in short: as §1
Mus musculus [19] = assay: Effect of central administration on whole mouse brain cholin (Ch) level after 1 week; type: functional, organism-based; in short: as §2
Mus musculus [20] = assay: Effect of central administration on whole mouse brain 5-hydroxytryptamine (5-HT) after 1 day; type: functional, organism-based; in short: as §1
Mus musculus [21] = assay: Effect of central administration on whole mouse brain dopamine (DA) level after 1 hr; type: functional, organism-based; in short: as §1
Mus musculus [22] = assay: Effect of central administration on whole mouse brain 3,4-di hydroxyphenylacetic acid (DOPAC) level after 1 day; type: functional, organism-based; in short: as §1
Mus musculus [23] = assay: Effect of central administration on whole mouse brain homovanillic acid (HAV) level after 1 day; type: functional, organism-based; in short: as §1
Mus musculus [24] = assay: Effect of central administration on whole mouse brain 5-hydroxyindole-3-acetic acid(5-HIAA)level after 1 hr; type: functional, organism-based; in short: as §1
Mus musculus [25] = assay: Effect of central administration on whole mouse brain 5-hydroxytryptamine (5-HT) level after 1 day; type: functional, organism-based; in short: as §1
Mus musculus [26] = assay: Effect of central administration on whole mouse brain dopamine (DA) level after 1 week; type: functional, organism-based; in short: as §1
Mus musculus [27] = assay: Effect of central administration on whole mouse brain 5-hydroxytryptamine (5-HT) level after 1 week; type: functional, organism-based; in short: as §1
Mus musculus [28] = assay: Effect of central administration on whole mouse brain homovanillic acid (HAV) level after 1 week; type: functional, organism-based; in short: as §1
Mus musculus [29] = assay: Effect of central administration on whole mouse brain choline (Ch) level after 1 week; type: functional, organism-based; in short: as §2
Mus musculus [30] = assay: Effect of central administration on whole mouse brain choline (Ch) level after 1 day; type: functional, organism-based; in short: as §2
Mus musculus [31] = assay: Effect of central administration on whole mouse brain choline (Ch) level after 1 hr; type: functional, organism-based; in short: as §2
Mus musculus [32] = assay: Effect of central administration on whole mouse brain 3,4-di hydroxyphenylacetic acid (DOPAC)level after 1 week; type: functional, organism-based; in short: as §1
Mus musculus [33] = assay: Effect of central administration on whole mouse brain 5-hydroxyindole-3-acetic acid(5-HIAA)level after 1 week; type: functional, organism-based; in short: as §1
Mus musculus [34] = assay: Effect of central administration on whole mouse brain 5-hydroxyindole-3-acetic acid(5-HIAA)level after 1 day; type: functional, organism-based; in short: as §1

| Compound | Level (Mus musculus [1]) [%] | Level (Mus musculus [3]) [%] | Level (Mus musculus [4]) [%] | Level (Mus musculus [5]) [%] | Level (Mus musculus [6]) [%] | Level (Mus musculus [7]) [%] | Level (Mus musculus [10]) [%] | Level (Mus musculus [12]) [%] | Level (Mus musculus [14]) [%] | LD50 (Mus musculus [16]) [µg] | Level (Mus musculus [18]) [%] | Level (Mus musculus [21]) [%] | Level (Mus musculus [22]) [%] | Level (Mus musculus [23]) [%] | also measured |
| --- | --- | --- | --- | --- | --- | --- | --- | --- | --- | --- | --- | --- | --- | --- | --- |
| NCCc1c[nH]c2c1C(=O)C(O)=C(C1=C(O)c3[nH]cc(CCN)c3C(=O)C1=O)C2=O | 102 | 83 | 85 | 78 | 88 | 82 | 95 | 89 | 123 | 25.4 | 74 | 97 | 116 | 85 | Level (Mus musculus [2]): 103%; Level (Mus musculus [8]): 118%; Level (Mus musculus [9]): 152%; Level (Mus musculus [11]): 126%; Level (Mus musculus [13]): 76%; Level (Mus musculus [15]): 101%; Level (Mus musculus [17]): 78%; Level (Mus musculus [19]): 115%; Level (Mus musculus [20]): 75% |
| NCCc1c[nH]c2c1C(=O)C(=O)C=C2O | 147 | 100 | 79 | 65 | 89 | 84 | 80 | 114 | 107 | 29.6 | 54 | 92 | 107 | 92 | Level (Mus musculus [24]): 159%; Level (Mus musculus [25]): 72%; Level (Mus musculus [26]): 114%; Level (Mus musculus [27]): 104%; Level (Mus musculus [28]): 112%; Level (Mus musculus [29]): 106%; Level (Mus musculus [30]): 57%; Level (Mus musculus [31]): 153%; Level (Mus musculus [32]): 117%; Level (Mus musculus [33]): 106%; Level (Mus musculus [34]): 82% |
| NCCc1c[nH]c2c(O)cc(O)cc12 |  |  |  |  |  |  |  |  |  | 51.8 |  |  |  |  |  |
